Values joined by “and” are separate entries in the source; they are usually repeats but may differ in a detail not shown here. Equal entries are not always repeated.
Tests used:
[1] = biological target: T1, Glutathione reductase, mitochondrial (Homo sapiens, UniProt P00390); test: Inhibitory concentration against human glutathione reductase
T1 sequence (P00390 whole entry): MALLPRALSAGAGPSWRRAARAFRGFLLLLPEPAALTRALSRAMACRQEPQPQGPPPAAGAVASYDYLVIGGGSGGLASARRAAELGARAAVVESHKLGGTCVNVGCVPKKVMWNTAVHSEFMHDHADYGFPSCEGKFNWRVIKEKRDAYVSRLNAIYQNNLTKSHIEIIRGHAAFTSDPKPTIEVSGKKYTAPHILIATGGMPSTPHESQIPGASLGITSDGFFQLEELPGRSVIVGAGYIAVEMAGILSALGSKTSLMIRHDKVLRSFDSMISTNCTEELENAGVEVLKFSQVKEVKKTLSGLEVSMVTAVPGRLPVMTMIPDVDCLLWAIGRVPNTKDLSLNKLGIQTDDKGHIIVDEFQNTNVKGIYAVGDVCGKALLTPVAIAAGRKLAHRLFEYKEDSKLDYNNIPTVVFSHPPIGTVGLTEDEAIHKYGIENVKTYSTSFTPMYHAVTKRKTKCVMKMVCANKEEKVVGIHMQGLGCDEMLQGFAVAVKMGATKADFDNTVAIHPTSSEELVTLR
Summary of the method: (§1)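 Recombinant GR (human or P. falciparum) in 100 mM potassium phosphate pH 7.0, 200 mM KCl, 100 μM NADPH, 1 mM GSSG, with 1% final DMSO. Started with 8 milliunits of enzyme. Initial rates of NADPH oxidation read at 340 nm. […] A second set of standard assays used 200 μM GSSG.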

Plasmodium falciparum = test: Inhibitory concentration against Plasmodium falciparum […]; format: functional, organism-based; details: FcB1/Columbia
Glutathione reductase = Glutathione reductase (Plasmodium falciparum 3D7, UniProt O15770); test: Inhibitory concentration against Plasmodium falciparum glutathione reductase; summary of the method: as §1
[2] = biological target: T1, Glutathione reductase, mitochondrial; test: Inhibitory concentration against human glutathione reductase (In presence of glutathione disulfide)
[3] = biological target: T1, Glutathione reductase, mitochondrial; test: Inhibitory concentration against human glutathione reductase (In presence of NADPH)
[4] = biological target: Glutathione reductase (Plasmodium falciparum) (UniProt Q94655); test: Inhibitory concentration against Plasmodium falciparum glutathione reductase
Glutathione reductase (Plasmodium falciparum), sequence (Q94655 whole entry, looked up): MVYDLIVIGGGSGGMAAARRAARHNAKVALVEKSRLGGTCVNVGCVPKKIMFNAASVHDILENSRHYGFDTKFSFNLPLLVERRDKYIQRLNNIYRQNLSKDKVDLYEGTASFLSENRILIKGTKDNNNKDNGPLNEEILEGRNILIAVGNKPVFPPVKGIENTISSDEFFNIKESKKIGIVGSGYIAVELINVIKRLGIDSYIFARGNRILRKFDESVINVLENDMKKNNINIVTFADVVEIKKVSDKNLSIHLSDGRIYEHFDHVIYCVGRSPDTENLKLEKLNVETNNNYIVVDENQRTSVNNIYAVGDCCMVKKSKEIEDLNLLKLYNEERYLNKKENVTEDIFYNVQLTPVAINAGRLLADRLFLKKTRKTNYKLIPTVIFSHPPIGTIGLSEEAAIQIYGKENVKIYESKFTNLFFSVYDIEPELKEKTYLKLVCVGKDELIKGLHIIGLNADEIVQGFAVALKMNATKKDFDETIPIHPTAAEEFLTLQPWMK

[5] = biological target: T1, Glutathione reductase, mitochondrial; test: Inhibitory concentration against human glutathione reductase in the presence of 200 uM exogenous NADP
[6] = biological target: T1, Glutathione reductase, mitochondrial; test: Inhibitory concentration against human glutathione reductase in the absence of glucose-6-phosphate dehydrogenase (G6PDH); summary of the method: as §1

| IC50 [1] [µM] | IC50 (Plasmodium falciparum) [µM] | IC50 (Glutathione reductase) [µM] | Compound | also measured |
| --- | --- | --- | --- | --- |
| 22.7 | 1.5 | 57 | CC1=C(CCCCC(=O)NCCC#N)C(=O)c2ccccc2C1=O | – |
| – | 0.9 | – | CC1=C(CCCc2nnnn2CCC#N)C(=O)c2ccccc2C1=O | – |
| – | 4 | – | CC1=C(CCCCC(=O)O)C(=O)c2ccccc2C1=O | – |
| 16 | – | 6.4 | CN(C)c1ccc2nc3ccc(=[N+](C)C)cc-3sc2c1 [METHYLENE BLUE ANHYDROUS] | – |
| – | – | – | CC1=CC(=O)c2ccccc2C1=O [MENADIONE] | Ki [2]: 12.1 µM; Ki [3]: 16.1 µM |
| 27 | 1.4 | 10.8 | CC1=C(CCCCc2nnnn2CCC#N)C(=O)c2ccccc2C1=O | – |
| 3.2 | 3.5 | 4.5 | CC1=C(CCCCCC(=O)O)C(=O)c2ccccc2C1=O | Ki [4]: 3.7 µM; IC50 [5]: 2.7 µM; IC50 [6]: 2.7 µM and 1.8 µM; Ki (Glutathione reductase): 3.6 µM |
| – | 1.1 | – | CC1=C(CCCCCc2nnnn2CCC#N)C(=O)c2ccccc2C1=O | – |
| – | 1 | – | CC1=C(CCCCCC(=O)NCCC#N)C(=O)c2ccccc2C1=O | – |
| – | 12.6 | – | CC1=C(CCCCCC(=O)OCCN(C)C)C(=O)c2ccccc2C1=O | – |
| – | 1.8 | – | CC1=C(CCCC(=O)NCCC#N)C(=O)c2ccccc2C1=O | – |

Source: ChEMBL document CHEMBL1138849, “5-substituted tetrazoles as bioisosteres of carboxylic acids. Bioisosterism and mechanistic studies on glutathione reductase inhibitors as antimalarials” (J Med Chem, 2004)
